The subject of series [1] is PC-12. Briefly: Neuritogenic activity in rat PC12 cells assessed as induction of neuronal differentiation at 50 uM after 2 days by Giemsa staining-based phase contrast microscopic analysis. The class given is functional, cell-based. Summed up: (§1)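 PC12 neurite outgrowth assay (modified procedure) with 2-day incubation; compounds at 50, 20, 10, 5 or 1 μM. Positive control NGF 20 ng mL-1, solvent control DMSO 0.1%. Mean ± SEM, n = 3; unpaired t test, 95% confidence interval.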

Series [2] can be described thus: Cytotoxicity against rat PC12 cells at 50 uM. In kind it is cell-based. The settings on record: pc-12, 50 µM.
The test system of series [3] is PC-12. Briefly: Neuritogenic activity in rat PC12 cells assessed as induction of neuronal differentiation at 20 uM after 2 days by Giemsa staining-based phase contrast microscopic analysis. The class given is functional, cell-based. Summed up: as §1
In series [4] the target is T1, Fatty-acid amide hydrolase 1 (Homo sapiens) (UniProt O00519).
T1 sequence (whole entry): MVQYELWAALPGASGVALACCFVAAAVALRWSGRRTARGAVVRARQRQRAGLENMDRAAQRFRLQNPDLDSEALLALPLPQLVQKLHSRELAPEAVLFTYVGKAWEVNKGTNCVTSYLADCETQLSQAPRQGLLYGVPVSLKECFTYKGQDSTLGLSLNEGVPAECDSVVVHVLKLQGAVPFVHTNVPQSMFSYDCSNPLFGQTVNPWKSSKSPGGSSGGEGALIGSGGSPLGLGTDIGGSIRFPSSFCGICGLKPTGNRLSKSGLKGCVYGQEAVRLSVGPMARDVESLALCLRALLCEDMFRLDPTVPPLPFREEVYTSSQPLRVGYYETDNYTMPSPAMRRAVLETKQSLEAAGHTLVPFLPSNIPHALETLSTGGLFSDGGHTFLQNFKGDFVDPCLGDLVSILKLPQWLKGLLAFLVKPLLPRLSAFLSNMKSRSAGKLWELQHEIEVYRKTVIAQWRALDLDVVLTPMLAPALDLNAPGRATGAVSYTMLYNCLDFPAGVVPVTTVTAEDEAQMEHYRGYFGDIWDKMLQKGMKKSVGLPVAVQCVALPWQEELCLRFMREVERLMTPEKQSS
Briefly: Inhibition of FAAH (unknown origin) at 1 uM. Summed up: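 FAAH activity measured with compounds at 1 μM.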

Series [5] relates to U-937. The series is described as follows: Inhibition of anandamide membrane transporter in human U937 cells assessed as inhibition of [3H]-AEA uptake at 10 uM preincubated for 10 to 30 mins followed by [3H]-AEA addition measured after 5 mins by liquid scintillation counting analysis relative to control. In kind it is cell-based.
Series [6] in a line: Inhibition of anandamide membrane transporter in human U937 cells assessed as inhibition of [3H]-AEA uptake preincubated for 10 to 30 mins followed by [3H]-AEA addition measured after 5 mins by liquid scintillation counting analysis. The following applies: u-937. In kind it is cell-based. Summed up: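 [3H]AEA transport in human U937 leukemic monocyte lymphoma cells; EC50 and maximal inhibition taken from concentration-dependent curves, n = 3–5.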

Series [7] deals with PC-12. The series is described as follows: Neuritogenic activity in rat PC12 cells assessed as induction of neuronal differentiation at 1 uM after 2 days by Giemsa staining-based phase contrast microscopic analysis. The class given is functional, cell-based. Summed up: as §1
Series [8] can be described thus: Cytotoxicity against rat PC12 cells at 1 uM. The following applies: pc-12, 1 µM. The class given is cell-based.
Series [9] can be described thus: Cytotoxicity against rat PC12 cells at 10 uM. In kind it is cell-based. The following applies: pc-12, 10 µM.
Series [10] deals with PC-12. The series is described as follows: Neuritogenic activity in rat PC12 cells assessed as induction of neuronal differentiation at 10 uM after 2 days by Giemsa staining-based phase contrast microscopic analysis. In kind it is functional, cell-based. Summed up:
as §1

Series [11] has as its system U-937. Briefly: Potency index, ratio of UCM707 EC50 to compound EC50 for anandamide membrane transporter in human U937 cells. In kind it is cell-based.
In series [12] the target is Cannabinoid receptor 1 (Homo sapiens, UniProt P21554). The series is described as follows: Displacement of [3H]-CP55940 from human CB1 receptor expressed in CHO cell membranes after 90 mins by scintillation counting analysis. Summed up: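 Membranes from CHO cells stably transfected with human CB1 incubated 90 min at 30 °C with varying compound concentrations and 0.5 nM [3H]-CP55940; WIN55,212-2 as positive control. Mean ± SD, n = 2–3.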
In general terms: Loss of bound radioactivity is the signal in a displacement assay; it reports binding, not function.

In series [13] the test system is PC-12. The series is described as follows: Neuritogenic activity in rat PC12 cells in presence of CB1 antagonist rimonabant/AM251. In kind it is functional, cell-based. Summed up:
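PC12 cells co-treated with the CB1 antagonists rimonabant (1 μM and 100 nM) or AM251 (3 μM and 100 nM) alongside the differentiation-inducing compound, in the neurite outgrowth assay.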

Series [14] concerns PC-12. The series is described as follows: Neuritogenic activity in rat PC12 cells assessed as induction of neuronal differentiation at 5 uM after 2 days by Giemsa staining-based phase contrast microscopic analysis. The class given is functional, cell-based. Summed up: as §1
The test system of series [15] is PC-12. Briefly: Neuritogenic activity in rat PC12 cells at 100 nM. The class given is functional, cell-based.

Active and inactive are the calls of the source. The calls are words filed in the database; no cut-off is given here.

Usually inhibition stands for the relative decrease from the control value, in per cent. The EC50 is the concentration giving half of the maximal effect. Broadly, the Ki is the equilibrium dissociation constant of an inhibitor or competing ligand from its target.

Cannabinoid receptor 1, sequence (P21554 whole entry): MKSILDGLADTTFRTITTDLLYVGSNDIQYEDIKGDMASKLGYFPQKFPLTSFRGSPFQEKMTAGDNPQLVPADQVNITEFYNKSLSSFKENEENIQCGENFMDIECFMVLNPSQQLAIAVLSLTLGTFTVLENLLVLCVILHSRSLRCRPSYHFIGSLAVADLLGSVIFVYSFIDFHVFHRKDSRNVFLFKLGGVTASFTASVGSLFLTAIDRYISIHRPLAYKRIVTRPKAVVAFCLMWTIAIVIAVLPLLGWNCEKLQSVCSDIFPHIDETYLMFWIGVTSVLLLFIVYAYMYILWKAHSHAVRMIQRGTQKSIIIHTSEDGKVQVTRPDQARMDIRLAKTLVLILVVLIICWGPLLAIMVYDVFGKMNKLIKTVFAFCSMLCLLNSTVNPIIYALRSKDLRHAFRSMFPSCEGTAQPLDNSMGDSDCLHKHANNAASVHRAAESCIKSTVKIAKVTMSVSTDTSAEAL

Regarding `CCC(=O)N[C@H](CO)Cc1ccc(OC(=O)CC)cc1`, the outcome in series [1] was inactive.

On to `CCC(=O)NCCc1ccc(O)cc1`, for which the Activity entry in series [2] was “Toxic”. In addition, the result in series [1] was inactive.

As to `CC(/C=C/C(=O)NC(CO)Cc1ccc(O)cc1)=C\C(C)CC(=O)O` (configuration not stated), the outcome in series [3] was Active.

Regarding `CCC(=O)N[C@@H](Cc1ccc(O)cc1)C(=O)O`, in series [4], the inhibition result was “Active”. Also, the inhibition in series [5] stood at 20%. The outcome in [1] was Active.

As to `CCCCC/C=C\C/C=C\C/C=C\C/C=C\CCCC(=O)NCCc1ccoc1`, the 50% effective concentration (EC50) in series [6] amounted to 1800 nM. The Imax in series [5] came to 80%.

Regarding `CCCN[C@H](CO)Cc1ccc(O)cc1`, the outcome in series [1] was inactive.

Regarding `CC/C=C\C/C=C\C/C=C\CCCCCCCCN[C@H](CO)Cc1ccc(O)cc1`, in series [7], the result was inactive. The Activity entry in [8] is recorded as “Non-toxic”; in series [9] it was “Toxic”. Further, the EC50 in series [6] was 966 nM. Also, in [5], the Imax turned out to be 60%.

Regarding `O=C(CCCCCCCCCCCCCCO)N[C@H](CO)Cc1ccc(O)cc1`, in series [6], the EC50 amounted to 757 nM. Also, the Imax in series [5] stood at 73%. Also, the result in series [10] was inactive.

Consider `CCC(=O)N[C@H](COC)Cc1ccc(O)cc1`, for which the result in series [1] was inactive.

Take `CC(C)C(=O)N[C@H](CO)Cc1ccc(O)cc1`: in [1], the result was inactive.

For `CCC(=O)N[C@@H](CO)Cc1ccc(O)cc1`, the outcome in [1] was inactive.

For the compound `CCC(=O)N[C@H](CO)Cc1ccc(O)cc1`, in series [1], the outcome was Active.

In the case of `O=C(CCCCCCCO)N[C@H](CO)Cc1ccc(O)cc1`, the inhibition entry in [4] was “Active”. Also, in series [5], the inhibition turned out to be 20%. Besides, the outcome in series [10] and in [1] was Active.

On to `O=C(N[C@H](CO)Cc1ccc(O)cc1)c1ccccc1`, for which the Activity result in series [2] is on record as “Non-toxic”. Besides, the inhibition entry in [4] was “Active”. The inhibition in series [5] was determined as 20%.

For the compound `CCCCC/C=C\C/C=C\CCCCCCCCN[C@H](CO)Cc1ccc(O)cc1`, the outcome in [7] was inactive. For the same compound, the values for the Activity result in [8] and in series [9] were “Non-toxic” and “Toxic”, respectively. In addition, in [6], the concentration for a half-maximal effect (EC50) came to 975 nM. In addition, the Imax in series [5] was determined as 51%.

On to `CCCCC/C=C\C/C=C\CCCCCCCC(=O)N[C@H](CO)Cc1ccc(O)cc1`, for which, in [11], the Ratio EC50 is 10. The same compound showed a Ki in series [12] of 810 nM. Besides, the EC50 in [6] is 228 nM. Besides, the result in [13] and in series [10] was Active. The Imax in series [5] was determined as 52%.

As for `CC(C)(C)C(=O)N[C@H](CO)Cc1ccc(O)cc1`, the result in [1] was inactive.

With `OCCCCCCCCCCCCCCCN[C@H](CO)Cc1ccc(O)cc1`, the outcome in series [7] was inactive. Moreover, the Activity result in series [8] is listed as “Non-toxic”; in series [9], “Toxic”. In addition, affinity in [12] was put at a Ki of 530 nM.

As for `O=C(CCCc1cn(C23CC4CC(CC(C4)C2)C3)nn1)N[C@H](CO)Cc1ccc(O)cc1`, the outcome in series [1] was inactive.

Turning to `CCCCCCCCC(=O)N[C@H](CO)Cc1ccc(O)cc1`, the outcome in [1] was inactive.

With `CCC(=O)N[C@H](CO)Cc1ccccc1`, the outcome in series [1] was inactive.

As for `CCCCCCCCCCCCCCCCN[C@H](CO)Cc1ccc(O)cc1`, in [7], the result was inactive. For the same compound, the Activity entry in series [8] is on record as “Non-toxic”; in series [9], “Toxic”.

For `CCC(=O)NCCc1ccc(O)c(O)c1`, in series [2], the Activity entry is listed as “Toxic”. Also, the outcome in series [14] was inactive.

Consider `CCC(=O)N[C@H](COC)Cc1ccc(OC)cc1`, for which the inhibition entry in series [4] is “Active”. Moreover, the inhibition in series [5] turned out to be 20%. Besides, the outcome in series [1] was inactive.

Turning to `CCCCC/C=C\C/C=C\C/C=C\C/C=C\CCC(C)C(=O)NCCF` (configuration not stated), the outcome in series [15] was inactive.

On to `O=C(CCC(=O)N[C@@H](CO)Cc1ccc(O)cc1)N[C@H](CO)Cc1ccc(O)cc1`, for which the inhibition entry in series [4] was “Active”. For the same compound, in series [5], the inhibition was 20%. The outcome in series [1] was Active.

For the compound `CCC(=O)N[C@H](COC(=O)CC)Cc1ccc(O)cc1`, the result in [1] was inactive.

For the compound `CCC(=O)N[C@H](CO)Cc1ccc(OC)cc1`, in series [1], the result was inactive.

The values are drawn from ChEMBL document CHEMBL3112497, “Functionally Optimized Neuritogenic Farinosone C Analogs: SAR-Study and Investigations on Their Mode of Action” (ACS Med Chem Lett, 2014).
